The values below come from ChEMBL document CHEMBL1687792, “vanM, a new glycopeptide resistance gene cluster found in Enterococcus faecium” (2010).

The subject of assay [1] is Enterococcus faecium. Put plainly: Antimicrobial activity against glycopeptide-resistant Enterococcus faecium isolate HS0649 harboring MLST sequence type ST17 and pulsotype B expressing vanA gene cluster isolated from exudate of patient by Etest.
For assay [2], the system named is Enterococcus faecium. Put plainly: Antimicrobial activity against glycopeptide-resistant Enterococcus faecium isolate HS0661 harboring MLST sequence type ST78 and pulsotype C expressing vanM gene cluster isolated from exudate of patient by Etest.
Assay [3] concerns Enterococcus faecium. Put plainly: Antimicrobial activity against glycopeptide-resistant Enterococcus faecium isolate HS05417 harboring MLST sequence type ST17 and pulsotype A expressing vanA gene cluster isolated from urine of patient by Etest.
Assay [4] has as its system Enterococcus faecium. Put plainly: Antimicrobial activity against glycopeptide-resistant Enterococcus faecium isolate HS0761 harboring MLST sequence type ST78 and pulsotype C expressing vanM gene cluster isolated from urine of patient by Etest.
The test system of assay [5] is Enterococcus faecium. The experiment in a line: Antimicrobial activity against glycopeptide-resistant Enterococcus faecium isolate HS08257 harboring MLST sequence type ST341 and pulsotype F expressing vanM gene cluster isolated from urine of patient by Etest.
Assay [6] deals with Enterococcus faecium. The experiment in a line: Antimicrobial activity against glycopeptide-resistant Enterococcus faecium isolate HS05446 harboring MLST sequence type ST17 and pulsotype B expressing vanA gene cluster isolated from urine of patient by Etest.
For assay [7], the system named is Enterococcus faecium. Put plainly: Antimicrobial activity against glycopeptide-resistant Enterococcus faecium isolate HS07261 harboring MLST sequence type ST78 and pulsotype D expressing vanM gene cluster isolated from urine of patient by Etest.
Assay [8] concerns Enterococcus faecium. Put plainly: Antimicrobial activity against glycopeptide-resistant Enterococcus faecium isolate HS08369 harboring MLST sequence type ST18 and pulsotype G expressing vanM gene cluster isolated from urine of patient by Etest.
Assay [9] relates to Enterococcus faecium. Put plainly: Antimicrobial activity against glycopeptide-resistant Enterococcus faecium isolate HS0847 harboring MLST sequence type ST78 and pulsotype E expressing vanM gene cluster isolated from urine of patient by Etest.
The subject of assay [10] is Enterococcus faecium. The experiment in a line: Antimicrobial activity against glycopeptide-resistant Enterococcus faecium isolate HS06188 harboring MLST sequence type ST78 and pulsotype A expressing vanA gene cluster isolated from urine of patient by Etest.
Assay [11] deals with Enterococcus faecium. Put plainly: Antimicrobial activity against rifampin-, fusidic acid-resistant Enterococcus faecium BM-4105 by Etest. In kind it is functional. A digest of the protocol:
(§1)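 MIC by Etest on Mueller-Hinton agar, run per manufacturer's instructions and interpreted by CLSI recommendations. Same method for donor, recipient (BM4105RF, Fusr Rifr) and transconjugants. Transconjugants came from filter mating and were selected on BHI agar with rifampin (100 μg/ml) or fusidic acid (10 μg/ml) plus vancomycin (10 μg/ml).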

Assay [12] has as its system Enterococcus faecium. The experiment in a line: Antimicrobial activity against Enterococcus faecium BM-0661 transconjugant by Etest. It counts as functional. The method in brief: as §1
Assay [13] concerns Enterococcus faecalis. The experiment in a line: Induction of VanM gene cluster in glycopeptide-resistant Enterococcus […] isolate HS0661 harboring MLST sequence type ST78 and pulsotype C expressing vanM gene cluster isolated from exudate of patient assessed as UDP-MurNAc-tetrapeptide-D-lactate at 50 ug/mL by LC-MS method. In kind it is functional, organism-based. The method in brief: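 Efm-HS0661 was grown in BHI broth to OD650 0.4, then exposed to glycopeptide at 50 μg/ml for a further 120 min. Peptidoglycan precursors were extracted and separated on a C18 column at 30 μl/min using a linear gradient over 18 min. Eluent A was 10 mM ammonium acetate, pH 5; eluent B was 2% acetonitrile in the same buffer. Precursors were identified by MS from fragments at m/z 562 and 747.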

In brackets after ≈: the same amount, converted by molar mass. Activity calls are given as the source filed them. The calls are words filed in the database; no cut-off is given here.

As to `C[C@H]1c2cccc(O)c2C(=O)C2=C(O)[C@]3(O)C(=O)C(C(N)=O)=C(O)[C@@H](N(C)C)[C@@H]3[C@@H](O)[C@@H]21.O` [DOXYCYCLINE], the MIC was found to be 6 µg/mL in [1]; 0.125 µg/mL in [2]; 0.19 µg/mL in assay [3]; 0.125 µg/mL in assay [4]; 0.19 µg/mL in assay [5]; 6 µg/mL in assay [6]. The MIC in [7] was 0.19 µg/mL; in assay [8] it was 32 µg/mL; in assay [9], 0.094 µg/mL; in assay [10] it was 0.125 µg/mL; in assay [11], 0.094 µg/mL; in [12], 0.094 µg/mL.

Turning to `CC(=O)NC[C@H]1CN(c2ccc(N3CCOCC3)c(F)c2)C(=O)O1` [LINEZOLID], the MIC in assay [1], in assay [2], in [3], in assay [4], in [6] and in [7] was 1.5 µg/mL (≈ 4.45 µM) in each case. In addition, the MIC in [10] worked out at 1.5 µg/mL (≈ 4.45 µM); in assay [11] it was 1.5 µg/mL (≈ 4.45 µM); in assay [12], 1 µg/mL (≈ 2.96 µM).

Consider `O=C1CN(/N=C/c2ccc([N+](=O)[O-])o2)C(=O)N1` [NITROFURANTOIN], for which the MIC in [1] was greater than 512 µg/mL; in assay [2], 64 µg/mL (≈ 269 µM); in assay [3], 128 µg/mL (≈ 537 µM); in assay [4] it was 64 µg/mL (≈ 269 µM); in assay [5], 196 µg/mL (≈ 823 µM); in [6] it was 16 µg/mL (≈ 67.2 µM). For the same compound, the MIC in assay [7] amounted to 128 µg/mL (≈ 537 µM); in [8] it was 32 µg/mL (≈ 134 µM); in [9] it was 64 µg/mL (≈ 269 µM); in [10] it was 128 µg/mL (≈ 537 µM); in [11] it was 16 µg/mL (≈ 67.2 µM); in assay [12], 16 µg/mL (≈ 67.2 µM).

`CO[C@H]1/C=C/O[C@@]2(C)Oc3c(C)c(O)c4c(O)c(c(/C=N/N5CCN(C)CC5)c(O)c4c3C2=O)NC(=O)/C(C)=C\C=C\[C@H](C)[C@H](O)[C@@H](C)[C@@H](O)[C@@H](C)[C@H](OC(C)=O)[C@@H]1C` [RIFAMPIN]: the MIC in assay [1] was 4 µg/mL (≈ 4.86 µM); in [2], 4 µg/mL (≈ 4.86 µM); in [3] it was 0.25 µg/mL (≈ 0.304 µM); in assay [4], 3 µg/mL (≈ 3.65 µM); in [5], 8 µg/mL (≈ 9.72 µM); in assay [6] it was 4 µg/mL (≈ 4.86 µM). Further, the minimal inhibitory concentration (MIC) in assay [7] was greater than 32 µg/mL; in assay [8], 16 µg/mL (≈ 19.4 µM); in assay [9], greater than 32 µg/mL; in assay [10] it was 0.19 µg/mL (≈ 0.231 µM); in assay [11], greater than 32 µg/mL; in assay [12] it was greater than 32 µg/mL.

`CN[C@H](CC(C)C)C(=O)N[C@H]1C(=O)N[C@@H](CC(N)=O)C(=O)N[C@H]2C(=O)N[C@H]3C(=O)N[C@H](C(=O)N[C@H](C(=O)O)c4cc(O)cc(O)c4-c4cc3ccc4O)[C@H](O)c3ccc(c(Cl)c3)Oc3cc2cc(c3O[C@@H]2O[C@H](CO)[C@@H](O)[C@H](O)[C@H]2O[C@H]2C[C@](C)(N)[C@H](O)[C@H](C)O2)Oc2ccc(cc2Cl)[C@H]1O` [VANCOMYCIN]: the MIC in [1], in assay [2], in assay [3], in assay [4], in assay [5] and in assay [6] was greater than 256 µg/mL in each case. Moreover, the MIC in assay [7] is greater than 256 µg/mL; in [8], greater than 256 µg/mL; in assay [9], greater than 256 µg/mL; in [10] it was greater than 256 µg/mL; in assay [11], 0.75 µg/mL (≈ 0.518 µM); in assay [12], greater than 256 µg/mL. Besides, the outcome in assay [13] was Active.
